Compounds with a hit are over-represented: about 12% of the library has one in this group of screens.
Wee1 stabilizer – Wee1 degradation inhibitors, primary screen, cell-based, HeLa, Wee1K328M-luciferase, luminescence. Wee1-like protein kinase (Homo sapiens), P30291. reporter increase, % at 5 µM. HeLa Luc-Wee1K328M stability; 100% = proteasome inhibitor MG132 effect. 220,000 tested, 1.2% active;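 active = activation above the mean of all tested compounds plus 3 SD, set per screening run, cut at about 8.8% in these data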;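 also: cells exposed to compound for 20 h before luminescence read; 0% = DMSO alone and 100% = MG132 at 30 µM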
Target sequence (P30291 whole entry K328M): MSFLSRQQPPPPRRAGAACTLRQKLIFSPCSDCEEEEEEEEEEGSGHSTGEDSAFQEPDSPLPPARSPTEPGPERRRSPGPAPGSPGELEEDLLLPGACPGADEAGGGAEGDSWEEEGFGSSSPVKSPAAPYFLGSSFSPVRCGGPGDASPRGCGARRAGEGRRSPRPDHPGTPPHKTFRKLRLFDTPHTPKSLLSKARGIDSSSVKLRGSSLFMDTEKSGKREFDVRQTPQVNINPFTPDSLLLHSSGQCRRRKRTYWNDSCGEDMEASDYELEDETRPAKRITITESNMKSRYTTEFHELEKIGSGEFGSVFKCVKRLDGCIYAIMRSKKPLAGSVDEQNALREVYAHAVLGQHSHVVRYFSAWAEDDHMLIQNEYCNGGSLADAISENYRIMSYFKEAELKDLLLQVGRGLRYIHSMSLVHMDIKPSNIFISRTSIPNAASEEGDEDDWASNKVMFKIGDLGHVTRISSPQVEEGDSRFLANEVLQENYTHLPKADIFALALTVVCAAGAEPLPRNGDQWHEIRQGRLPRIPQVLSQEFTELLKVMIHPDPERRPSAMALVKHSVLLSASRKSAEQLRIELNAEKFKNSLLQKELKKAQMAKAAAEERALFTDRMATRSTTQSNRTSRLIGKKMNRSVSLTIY
Arbovirus anti – antivirals against arbovirus infection, primary screen, cell-based, full library, 10K replicate subset. inhibition, % at 10 µM. 200,000 tested, 0.37% active. AID 1251, 2008. arbovirus infection cell-based antiviral screen; in the data active = inhibition above about 30%
PKD1 inh – inhibitors of human PKD1 kinase, biochemical, fluorescence polarization; 200,000 tested, 0.056% active; Serine/threonine-protein kinase D1 (Homo sapiens), Q15139; PKD1 kinase fluorescence polarization assay; inhibition, % (test concentration not listed)
CHOP inhibitor – inhibitors of CHOP promoter induction, primary screen, cell-based, unfolded protein response, luciferase reporter. CHO-K1 CHOP-promoter luciferase, tunicamycin-induced, 15-18 h. inhibition, % at 10 µM. 220,000 tested, 3.8% active;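 active = compounds that reduced the stress-induced luciferase reporter signal by more than about 70% of percent inhibition, limit read from the data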;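 also: 0% = tunicamycin plus vehicle and 100% = wells without tunicamycin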
Rad51 HR inh – human RAD51 strand exchange inhibitors, primary screen, biochemical, fluorescence; DNA repair protein RAD51 homolog 1 (Homo sapiens), Q06609; hRad51 DNA strand exchange, fluorescence dequenching; inhibition, % at 10 µM; 200,000 tested, 0.085% active;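 active = inhibition above 40% at the single screening dose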;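 also: 0% = DMSO control wells and 100% = blanks with heterologous ssDNA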
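Assay system: Human Rad51 nucleoprotein filaments preassembled on unlabelled ssDNA | Reagent: Donor/quencher-labelled 47-bp dsDNA substrate | Doses: One concentration, 10 µM final | Times: 37 °C 15-min filament assembly, 30-min compound preincubation, 15-min exchange | Technique: Fluorescein emission 520 nm, excitation 485 nm | Benchmarks: Plate control and blank wells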
Lmaj promast – Leishmania major promastigote growth inhibition, primary screen; Leishmania major promastigotes, resazurin fluorescence viability; inhibition, % at 10 µM; 200,000 tested, 9% active; AID 1063, 2008;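 also: promastigotes grown with compound for 44 hours at 28 °C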
* hit, by the source's call; i = inactive; . = not tested or not shown. Rule as the data show it, unless noted: active = inhibition above about 50%; inactive = the rest.

SMILES	Wee1 stabilizer	Arbovirus anti	PKD1 inh	CHOP inhibitor	Rad51 HR inh	Lmaj promast
O=C(Nc1cccc(Cl)c1)N1CCN2C(=O)c3ccccc3C12c1ccccc1 (stereo unspecified)	3	-32	2	14	4	98*
O=C1/C(=N\S(=O)(=O)c2cccs2)C([n+]2ccc(CCCc3ccccc3)cc2)=C([O-])c2ccccc21	-2	.	.	95*	20	.
COc1ccc2c(=O)c(-c3cnn(-c4ccccc4)c3)c(C)oc2c1	0	1	-6	7	-11	0
O=C(CN(c1ccc(F)cc1)S(=O)(=O)c1ccc2c(c1)OCCO2)Nc1ccc2c(c1)OCO2	0	1	-12	20	-2	20
Nc1c(C(=O)NCc2ccc3c(c2)OCO3)c2nc3ccccc3nc2n1CCCN1CCOCC1	1	-34	-11	.	-3	63*
CC(C)(C)c1ccc(S(=O)(=O)N2CCN(CCC#N)CC2)cc1	3	7	-12	8	2	56*
C=C(C)COc1ccc(-c2[nH]ncc2-c2ccc(OC)cc2)c(O)c1	-1	.	.	38	.	.
CCN(CC)CC(O)COc1ccc2c(c1)c(C(C)=O)c(C)n2-c1ccccc1 (stereo unspecified)	1	-24	-4	34	0	100*
CC(=O)C1=C(C)NC(SCC(=O)c2ccc(Cl)cc2)=C(C#N)C1c1ccco1 (stereo unspecified)	-2	-29	18	16	-6	83*
Cc1ccc(C2CC(c3ccccc3)=NN2C(=S)Nc2ccccc2)o1 (stereo unspecified)	3	-7	-3	-11	-5	69*
Cc1nn(Cc2ccc(Cl)cc2Cl)c(C)c1NC(=O)NC12CC3CC(CC(C3)C1)C2	0	-27	-1	2	-9	100*
Cc1cccnc1NC(=S)NC(=O)c1cccs1	13*	-2	0	1	-1	-4
CCc1cccc(CC)c1NC(=O)COC(=O)C1(c2ccc(Cl)cc2)CCCC1	3	6	2	58	6	3
COc1cc(CNCc2cccs2)ccc1OCc1cccs1	-3	5	-7	5	-1	100*
COc1ccc(NC(=O)C2CCN(S(=O)(=O)c3cccnc3)CC2)cc1Cl	0	-6	-8	7	.	-10
Cc1ccc(NC(=O)C(Cc2ccccc2)N2C(=O)C3C4CCC(C4)C3C2=O)cc1Cl (stereo unspecified)	-2	-3	9	18	5	88*
CCOC(=O)c1c(NCc2ccccc2)n[nH]c1C	0	-5	6	3	8	-5
CCCN1C(=O)/C(=C/c2c(N3CCNC(=O)C3CC(=O)OC)nc3c(C)cccn3c2=O)SC1=S (stereo unspecified)	6	.	.	9	i	.
CCCCn1c(NCc2cccs2)nc2ccccc21	1	-4	-2	17	10	43
O=S(=O)(c1ccc2ccccc2c1)N1CCN(C(=S)Nc2ccc(F)c(Cl)c2)CC1	0	-5	-5	18	-5	90*
COc1cc(/C=C/C(=O)c2c(O)ccc3c(C)cc(=O)oc23)ccc1O	0	-19	-6	-38	-8	99*
CNC(=S)N1N=C(c2ccc(C)cc2)CC1c1ccc(Br)cc1 (stereo unspecified)	3	-10	4	55	2	100*
COCCNC(=O)c1cc2c(=O)n3cccc(C)c3nc2n1C	.	-3	.	.	-5	.
CC(=O)N1CCN(c2cc(N3CCCC3)c(F)cc2[N+](=O)[O-])CC1	-1	9	-1	1	1	2
COc1cccc(C(=O)N2CCOCC2)c1	-1	3	6	-11	4	-3
SMILES	Wee1 stabilizer	Arbovirus anti	PKD1 inh	CHOP inhibitor	Rad51 HR inh	Lmaj promast
Cc1c(-c2cccc(Cl)c2)nc2ccccc2c1C(=O)OCC(=O)Nc1ccc2c(c1)OCO2	3	-22	-2	78*	8	58*
CCOC(=O)c1c(C)oc2c(CN3CCN(C)CC3)c(Br)c(OC)c(O)c12	0	2	4	15	7	100*
Cc1cncn1CCc1nc2c3ccccc3nc(SCC(=O)Nc3cccc(Cl)c3)n2n1	-1	-8	2	31	6	100*
CCCCn1nnc(NC(=O)c2ccc(-c3cccc([N+](=O)[O-])c3)o2)n1	1	-3	-6	10	1	56*
C=CCn1c(O)c(N=NC(=O)OC(C)(C)C)c2ccccc21	1	-5	-4	9	2	1
CCOc1ccc(Br)cc1/C(C)=N\NC1=NCCN1	-2	-26	-1	11	-3	95*
O=C(CSc1nnc(-c2ccncc2)o1)NC1CCCCC1	6	-4	-11	0	0	10
Cc1nc2ccccc2c(=O)[nH]1	0	7	-4	-9	0	1
Cc1cccc(-c2nnc3sc(-c4ccccc4)nn23)c1	2	1	5	77*	2	6
Cc1c(NC(=O)C(C)N(c2ccccc2)S(C)(=O)=O)c(=O)n(-c2ccccc2)n1C (stereo unspecified)	2	7	-2	13	-18	-1
O=S(=O)(c1ccc(F)cc1)N1CCN(CC(O)COCc2cccs2)CC1 (stereo unspecified)	2	5	7	6	-2	-10
Cc1ccc(S(=O)(=O)N2CCCCC2)cc1NC(=O)CSc1ncnc2ccccc12	-4	6	-4	-6	.	21
COc1ccc(/C=C/C(=O)Nc2cc(=O)n(C)c(=O)n2C)cc1	9.7*	0	-2	-35	-27	-6
CCCS(=O)(=O)N1CCN(c2ccccn2)CC1	0	-1	-9	12	5	-3
Cc1ccc(C(O)c2nc3ccccc3n2C(C)C)cc1 (stereo unspecified)	-1	1	-1	48	.	5
CCN(Cc1ccccc1)C(=O)C1CCN(Cc2ccc(SC)cc2)CC1	-3	-3	-1	7	23	88*
CC(O)CN(C)CC/C=C1/c2ccccc2CSc2ccccc21 (stereo unspecified)	0	-31	4	10	-1	98*
O=c1[nH]c2c(s1)C(c1ccccc1)C1C3CCC(C3)C1S2 (stereo unspecified)	-1	29	-1	66	7	-10
CC(=O)Nc1ccccc1Nc1cc(C#N)c(C#N)cc1[N+](=O)[O-]	0	.	-8	.	-4	97*
CN1CCN(C2=C(Cl)C(=O)N(CCc3ccccc3)C2=O)CC1	6	15	-11	-1	-2	93*
Cc1nnc(NC(=O)c2cccc(F)c2)s1	0	12	2	8	.	-2
CC(=O)Nc1c(C(=O)N2CCCCCC2)cnn1-c1ccccc1	-1	7	-3	20	1	-3
Cc1ccc2[nH]c(=O)c(C(c3nnnn3CC3CCCO3)N3CCc4ccccc4C3)cc2c1 (stereo unspecified)	-1	-2	-3	24	0	37
CCOC(=O)C1CCCN(CC(O)COc2ccc(OC)cc2C(C)(C)C)C1 (stereo unspecified)	-2	4	6	53	5	40
O=C(/C=C/c1ccccc1)NC1CC2CCC1C2 (stereo unspecified)	1	2	-18	-21	5	53*

From PubChem BioAssay
